# Source: ChEMBL document CHEMBL3286129, “Optimization of peptidomimetic boronates bearing a P3 bicyclic scaffold as proteasome inhibitors” (Eur J Med Chem, 2014)
# Calls of active or inactive are those of the source. The calls are words filed in the database; no cut-off is given here.
# Tests used:
# PC-3 = experiment: Growth inhibition of human PC3 cells; type: functional
# NCI-H460 = experiment: Growth inhibition of human NCI-H460 cells; type: functional
# MCF7 = experiment: Growth inhibition of human MCF7 cells; type: functional
# MDA-MB-468 = experiment: Growth inhibition of human MDA-MB-468 cells; type: functional
# [1] = Cytotoxicity against human leukemia cells assessed as cell growth at 10 uM relative to control; type: functional; conditions: read-out: Activity
# In short: (§1)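 Single-concentration screen against a panel of human cancer cell lines. Each value is the mean percent growth across the cell lines of that tumour subpanel.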
# [2] = Growth inhibition of human HCC2998 cells; type: functional; conditions: HCC 2998
# SK-MEL-5 = experiment: Growth inhibition of human SK-MEL-5 cells; type: functional
# A549 = experiment: Growth inhibition of human A549/ATCC cells; type: functional
# SK-MEL-28 = experiment: Growth inhibition of human SK-MEL-28 cells; type: functional
# NCI-H23 = experiment: Growth inhibition of human NCI-H23 cells; type: functional
# M14 = experiment: Growth inhibition of human M14 cells; type: functional
# [3] = Growth inhibition of human LOXIMVI cells; type: functional; conditions: LOX IMVI
# CCRF-CEM = experiment: Growth inhibition of human CCRF-CEM cells; type: functional
# HL-60(TB) = experiment: Growth inhibition of human HL-60(TB) cells; type: functional; conditions: read-out: LC50 (the source's name)
# [4] = molecular target: T1, Proteasome Macropain subunit MB1 (Homo sapiens, UniProt P28074); experiment: Inhibition of chymotrypsin-like activity of 20S proteasome in human erythrocytes using Suc-Leu-Leu-Val-Tyr-AMC as substrate by fluorescence assay; conditions: read-out: Ki
# T1 sequence (P28074 whole entry): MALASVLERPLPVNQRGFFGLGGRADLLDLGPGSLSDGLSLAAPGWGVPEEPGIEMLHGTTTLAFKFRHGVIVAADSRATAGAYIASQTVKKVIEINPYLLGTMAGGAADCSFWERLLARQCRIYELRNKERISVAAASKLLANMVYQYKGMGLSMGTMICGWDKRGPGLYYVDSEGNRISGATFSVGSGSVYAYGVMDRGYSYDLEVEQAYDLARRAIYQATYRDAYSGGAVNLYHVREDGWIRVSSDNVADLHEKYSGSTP
# NCI-H522 = experiment: Growth inhibition of human NCI-H522 cells; type: functional
# COLO 205 = experiment: Growth inhibition of human COLO205 cells; type: functional
# [5] = Growth inhibition of human RXF393 cells; type: functional
# [6] = Growth inhibition of human UACC257 cells; type: functional; conditions: UACC-257
# [7] = Growth inhibition of human SF295 cells; type: functional; conditions: SF-295
# DU-145 = experiment: Growth inhibition of human DU145 cells; type: functional
# HCT-116 = experiment: Growth inhibition of human HCT116 cells; type: functional
# RPMI-8226 = experiment: Growth inhibition of human RPMI8226 cells; type: functional
# HT-29 = experiment: Growth inhibition of human HT-29 cells; type: functional
# [8] = Cytotoxicity against human renal cancer cells assessed as cell growth at 10 uM relative to control; type: functional; conditions: Cancer cell lines, read-out: Activity; in short: as §1
# NCI-H322M = experiment: Growth inhibition of human NCI-H322M cells; type: functional
# [9] = Growth inhibition of human HCT15 cells; type: functional
# SF-268 = experiment: Growth inhibition of human SF268 cells; type: functional
# [10] = Growth inhibition of human OVCAR8 cells; type: functional
# [11] = Cytotoxicity against human breast cancer cells assessed as cell growth at 10 uM relative to control; type: functional; conditions: Cancer cell lines, read-out: Activity; in short: as §1
# MDA-MB-231 = experiment: Growth inhibition of human MDA-MB-231 cells; type: functional
# [12] = Growth inhibition of human Hs 578T cells; type: functional
# SNB-75 = experiment: Growth inhibition of human SNB75 cells; type: functional
# [13] = molecular target: Proteasome Macropain subunit (Homo sapiens) (UniProt P49721); experiment: Inhibition of trypsin-like activity of 20S proteasome in human erythrocytes using Boc-Leu-Arg-Arg-AMC as substrate by fluorescence assay; type: cell-based
# Proteasome Macropain subunit (Homo sapiens), sequence (P49721 whole entry): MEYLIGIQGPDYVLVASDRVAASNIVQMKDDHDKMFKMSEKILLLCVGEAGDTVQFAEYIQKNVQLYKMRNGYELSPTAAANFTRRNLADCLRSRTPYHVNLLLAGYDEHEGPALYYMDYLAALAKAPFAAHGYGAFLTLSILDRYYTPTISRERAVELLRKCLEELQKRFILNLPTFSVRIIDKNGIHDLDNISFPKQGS
# In short: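 Human 20S proteasome 0.0025 mg/mL at 30 °C in 50 mM Tris pH 7.4, 50 mM NaCl, 0.5 mM EDTA, 0.03% SDS, 7.5% DMSO. Varied inhibitor concentrations; AMC release monitored continuously for 10 min, ex 380/em 460 nm. Ki derived from progress-curve IC50 fit.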
# [14] = Growth inhibition of human BT549 cells; type: functional
# SNB-19 = experiment: Growth inhibition of human SNB19 cells; type: functional
# 786-0 = experiment: Growth inhibition of human 786-0 cells; type: functional
# [15] = read-out: LC50 (the source's name)
smiles,measurement,setting,value
CC(C)C[C@H](NC(=O)CCn1ccc2ccc(Br)cc2c1=O)B(O)O,GI50,PC-3,4.19 µM
same,TGI,PC-3,> 100 µM
same,CC50,PC-3; [15],> 100 µM
same,GI50,NCI-H460,3.18 µM
same,LC50,NCI-H460,> 100 µM
same,TGI,NCI-H460,> 100 µM
same,GI50,MCF7,0.39 µM
same,TGI,MCF7,> 100 µM
same,CC50,MCF7; [15],> 100 µM
same,GI50,MDA-MB-468,0.26 µM
same,TGI,MDA-MB-468,0.74 µM
same,CC50,MDA-MB-468; [15],> 100 µM
same,growth at 10 µM,[1],0.02%
same,GI50,[2],1.14 µM
same,LC50,[2],8.42 µM
same,TGI,[2],3.09 µM
same,GI50,SK-MEL-5,0.37 µM
same,LC50 (concentration killing 50% of cells),SK-MEL-5,82.5 µM
same,TGI,SK-MEL-5,3.11 µM
same,GI50,A549,2.39 µM
same,TGI,A549,> 100 µM
same,CC50,A549; [15],> 100 µM
same,GI50,SK-MEL-28,0.52 µM
same,TGI,SK-MEL-28,29.7 µM
same,CC50,SK-MEL-28; [15],> 100 µM
same,GI50,NCI-H23,1.59 µM
same,TGI,NCI-H23,> 100 µM
same,CC50,NCI-H23; [15],> 100 µM
same,GI50,M14,0.36 µM
same,LC50 (concentration killing 50% of cells),M14,> 100 µM
same,TGI,M14,3.88 µM
same,GI50,[3],0.22 µM
same,TGI,[3],0.61 µM
same,GI50,CCRF-CEM,0.43 µM
same,TGI,CCRF-CEM,> 100 µM
same,CC50,CCRF-CEM; [15],> 100 µM
same,CC50,HL-60(TB),> 100 µM
same,Ki,[4],0.06 µM
same,GI50,NCI-H522,0.3 µM
same,LC50,NCI-H522,> 100 µM
same,TGI,NCI-H522,2.25 µM
same,GI50,COLO 205,0.85 µM
same,TGI,COLO 205,> 100 µM
same,CC50,COLO 205; [15],> 100 µM
same,GI50,[5]; RXF 393,0.28 µM
same,TGI,[5]; RXF 393,0.88 µM
same,CC50,"[5]; RXF 393, read-out: LC50 (the source's name)",5.39 µM
same,GI50,[6],0.73 µM
same,TGI,[6],2.86 µM
same,GI50,[7],0.58 µM
same,LC50,[7],75.5 µM
same,TGI,[7],4.51 µM
same,GI50,DU-145,0.71 µM
same,TGI,DU-145,> 100 µM
same,CC50,DU-145; [15],> 100 µM
same,GI50,HCT-116,0.34 µM
same,LC50,HCT-116,> 100 µM
same,TGI,HCT-116,2.55 µM
same,GI50,RPMI-8226,0.32 µM
same,TGI,RPMI-8226,> 100 µM
same,CC50,RPMI-8226; [15],> 100 µM
same,GI50,HT-29,0.45 µM
same,LC50,HT-29,> 100 µM
same,TGI,HT-29,> 100 µM
same,growth at 10 µM,[8],-4%
same,GI50,NCI-H322M,> 100 µM
same,TGI,NCI-H322M,> 100 µM
same,CC50,NCI-H322M; [15],> 100 µM
same,GI50,[9]; HCT-15,1.61 µM
same,TGI,[9]; HCT-15,22.1 µM
same,CC50,"[9]; HCT-15, read-out: LC50 (the source's name)",> 100 µM
same,GI50,SF-268,0.7 µM
same,LC50,SF-268,> 100 µM
same,TGI,SF-268,3.85 µM
same,GI50,[10]; OVCAR-8,3.64 µM
same,TGI,[10]; OVCAR-8,> 100 µM
same,CC50,"[10]; OVCAR-8, read-out: LC50 (the source's name)",> 100 µM
same,growth at 10 µM,[11],2.31%
same,GI50,MDA-MB-231,1.2 µM
same,TGI,MDA-MB-231,12.2 µM
same,CC50,MDA-MB-231; [15],> 100 µM
same,GI50,[12],0.43 µM
same,TGI,[12],6.2 µM
same,CC50,[12]; [15],> 100 µM
same,GI50,SNB-75,0.46 µM
same,LC50,SNB-75,> 100 µM
same,TGI,SNB-75,3.82 µM
same,inhibition,[13],inactive
same,GI50,[14]; BT-549,0.36 µM
same,TGI,[14]; BT-549,4.32 µM
same,CC50,"[14]; BT-549, read-out: LC50 (the source's name)",> 100 µM
same,GI50,SNB-19,0.96 µM
same,TGI,SNB-19,> 100 µM
same,CC50,SNB-19; [15],> 100 µM
same,GI50,786-0,0.82 µM
same,TGI,786-0,> 100 µM
same,CC50,786-0; [15],> 100 µM
